In ChEMBL document CHEMBL2390828, “Synthesis and biological characterization of spiro[2H-(1,3)-benzoxazine-2,4'-piperidine] based histone deacetylase inhibitors” (Eur J Med Chem, 2013):

Assays:
[1] = target: Histone deacetylase 2 (Homo sapiens, UniProt Q92769); experiment: Inhibition of HDAC2 (unknown origin)
[2] = target: Histone deacetylase; experiment: Inhibition of HDAC in human Hela cell nuclear extract after 15 mins; format: protein assay
[3] = Volume of distribution at steady state in CD1 mouse at 5 mg/kg, iv and 15 mg/kg, po; format: ADME, organism-based; settings: in vivo, read-out: Vdss
Method in brief: (§1)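 CD-1 mice got single doses of 5 mg/kg iv or 15 mg/kg orally. The iv vehicle was water with 3% DMSO and 9.7% encapsin. The oral vehicle was water with 5% DMSO and 9.5% encapsin. Plasma PK parameters were calculated, including AUC0–∞, clearance, half-life, Vss, cmax and oral bioavailability.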

[4] = test system: HCT-116; experiment: Cytotoxicity against human HCT116 cells; format: functional, cell-based
[5] = AUC (0 to infinity) in CD1 mouse at 5 mg/kg, iv; format: ADME, organism-based; set-up: time infinity, dose 5 mg/kg, route intravenous; settings: plasma; method in brief: as §1
[6] = AUC (0 to infinity) in CD1 mouse at 15 mg/kg, po; format: ADME, organism-based; set-up: time infinity, dose 15 mg/kg, route oral; settings: plasma; method in brief: as §1
[7] = test system: A549; experiment: Cytotoxicity against human A549 cells; format: functional, cell-based
[8] = Cmax in CD1 mouse at 5 mg/kg, iv; format: ADME, organism-based; set-up: dose 5 mg/kg, route intravenous; settings: in vivo; method in brief: as §1
[9] = test system: K562; experiment: Cytotoxicity against human K562 cells; format: functional, cell-based
[10] = Oral bioavailability in CD1 mouse at 15 mg/kg; settings: in vivo
[11] = Tmax in CD1 mouse at 5 mg/kg, iv and 15 mg/kg, po; format: ADME, organism-based; settings: in vivo; method in brief: as §1
[12] = target: T1, Protein deacetylase HDAC6 (Homo sapiens, UniProt Q9UBN7); experiment: Inhibition of HDAC6 (unknown origin)
T1 sequence (Q9UBN7 whole entry): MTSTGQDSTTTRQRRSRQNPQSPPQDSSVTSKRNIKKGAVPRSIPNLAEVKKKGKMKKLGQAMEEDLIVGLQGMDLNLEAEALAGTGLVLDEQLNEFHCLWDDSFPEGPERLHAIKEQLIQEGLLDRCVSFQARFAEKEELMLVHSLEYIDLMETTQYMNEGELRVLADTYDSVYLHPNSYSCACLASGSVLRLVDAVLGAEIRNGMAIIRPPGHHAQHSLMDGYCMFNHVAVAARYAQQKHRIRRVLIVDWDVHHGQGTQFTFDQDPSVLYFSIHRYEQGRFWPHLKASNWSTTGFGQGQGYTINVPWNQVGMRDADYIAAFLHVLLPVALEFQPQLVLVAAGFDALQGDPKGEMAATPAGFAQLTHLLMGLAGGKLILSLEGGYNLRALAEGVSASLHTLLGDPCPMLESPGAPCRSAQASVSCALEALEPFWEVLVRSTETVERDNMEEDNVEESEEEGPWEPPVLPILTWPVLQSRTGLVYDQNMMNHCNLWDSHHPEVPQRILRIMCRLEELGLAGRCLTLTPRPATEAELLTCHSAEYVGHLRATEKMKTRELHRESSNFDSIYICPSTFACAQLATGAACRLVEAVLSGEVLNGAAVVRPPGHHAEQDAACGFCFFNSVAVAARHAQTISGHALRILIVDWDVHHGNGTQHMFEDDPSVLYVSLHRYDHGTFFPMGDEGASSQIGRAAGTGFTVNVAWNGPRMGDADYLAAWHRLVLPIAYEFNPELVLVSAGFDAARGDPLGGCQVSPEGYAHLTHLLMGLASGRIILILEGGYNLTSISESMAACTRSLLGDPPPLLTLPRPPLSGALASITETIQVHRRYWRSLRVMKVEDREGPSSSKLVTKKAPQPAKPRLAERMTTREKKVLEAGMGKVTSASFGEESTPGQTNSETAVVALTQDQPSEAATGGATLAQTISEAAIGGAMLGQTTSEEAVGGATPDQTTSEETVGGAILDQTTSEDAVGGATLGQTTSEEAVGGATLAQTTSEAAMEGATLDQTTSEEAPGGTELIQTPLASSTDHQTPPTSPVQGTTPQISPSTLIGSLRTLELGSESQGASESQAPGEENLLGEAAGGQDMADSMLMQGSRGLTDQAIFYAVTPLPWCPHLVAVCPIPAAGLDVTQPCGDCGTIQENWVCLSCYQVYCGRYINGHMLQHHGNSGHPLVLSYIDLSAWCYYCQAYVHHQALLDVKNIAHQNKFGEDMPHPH

[13] = Clearance in CD1 mouse at 5 mg/kg, iv and 15 mg/kg, po; format: ADME, organism-based; settings: in vivo; method in brief: as §1
[14] = target: Histone deacetylase 3 (Homo sapiens, UniProt O15379); experiment: Inhibition of HDAC3 (unknown origin)
Histone deacetylase 3, sequence (O15379 whole entry): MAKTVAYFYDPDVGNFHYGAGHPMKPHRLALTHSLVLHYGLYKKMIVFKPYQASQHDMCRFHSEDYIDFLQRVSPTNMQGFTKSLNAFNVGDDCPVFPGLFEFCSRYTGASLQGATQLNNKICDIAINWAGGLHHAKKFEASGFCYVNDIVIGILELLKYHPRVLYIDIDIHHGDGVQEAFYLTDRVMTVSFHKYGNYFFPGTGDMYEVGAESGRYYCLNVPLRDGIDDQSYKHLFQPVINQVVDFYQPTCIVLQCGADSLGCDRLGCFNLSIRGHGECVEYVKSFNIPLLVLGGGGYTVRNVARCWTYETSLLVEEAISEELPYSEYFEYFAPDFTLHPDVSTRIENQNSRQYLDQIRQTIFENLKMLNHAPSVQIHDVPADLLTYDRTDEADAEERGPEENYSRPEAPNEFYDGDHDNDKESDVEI

[15] = Cmax in CD1 mouse at 15 mg/kg, po; settings: CD1, mouse, in vivo
[16] = Metabolic stability in human liver microsomes after 30 mins by LC-MS/MS analysis; format: ADME, Microsome; settings: read-out: Stability
Method in brief: (§2)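 Compounds were incubated with mouse or human liver microsomal preparation for 30 min at 37 °C. The reaction was stopped with CH3CN. Unmetabolized compound was quantified by LC-MS/MS in MRM mode and reported as percent remaining. Replicates n ≥ 2, mean values given.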

[17] = Metabolic stability in mouse liver microsomes after 30 mins by LC-MS/MS analysis; format: ADME, Microsome; settings: read-out: Stability; method in brief: as §2
[18] = Terminal half life in CD1 mouse at 5 mg/kg, iv and 15 mg/kg, po; format: ADME, organism-based; settings: in vivo, read-out: beta t1/2 (converted); method in brief: as §1
[19] = Solubility of the compound at pH 7.4; format: physicochemical; settings: buffer
[20] = target: Voltage-gated inwardly rectifying potassium channel KCNH2 (Homo sapiens, UniProt Q12809); experiment: Inhibition of human ERG channel
Voltage-gated inwardly rectifying potassium channel KCNH2, sequence (Q12809 whole entry): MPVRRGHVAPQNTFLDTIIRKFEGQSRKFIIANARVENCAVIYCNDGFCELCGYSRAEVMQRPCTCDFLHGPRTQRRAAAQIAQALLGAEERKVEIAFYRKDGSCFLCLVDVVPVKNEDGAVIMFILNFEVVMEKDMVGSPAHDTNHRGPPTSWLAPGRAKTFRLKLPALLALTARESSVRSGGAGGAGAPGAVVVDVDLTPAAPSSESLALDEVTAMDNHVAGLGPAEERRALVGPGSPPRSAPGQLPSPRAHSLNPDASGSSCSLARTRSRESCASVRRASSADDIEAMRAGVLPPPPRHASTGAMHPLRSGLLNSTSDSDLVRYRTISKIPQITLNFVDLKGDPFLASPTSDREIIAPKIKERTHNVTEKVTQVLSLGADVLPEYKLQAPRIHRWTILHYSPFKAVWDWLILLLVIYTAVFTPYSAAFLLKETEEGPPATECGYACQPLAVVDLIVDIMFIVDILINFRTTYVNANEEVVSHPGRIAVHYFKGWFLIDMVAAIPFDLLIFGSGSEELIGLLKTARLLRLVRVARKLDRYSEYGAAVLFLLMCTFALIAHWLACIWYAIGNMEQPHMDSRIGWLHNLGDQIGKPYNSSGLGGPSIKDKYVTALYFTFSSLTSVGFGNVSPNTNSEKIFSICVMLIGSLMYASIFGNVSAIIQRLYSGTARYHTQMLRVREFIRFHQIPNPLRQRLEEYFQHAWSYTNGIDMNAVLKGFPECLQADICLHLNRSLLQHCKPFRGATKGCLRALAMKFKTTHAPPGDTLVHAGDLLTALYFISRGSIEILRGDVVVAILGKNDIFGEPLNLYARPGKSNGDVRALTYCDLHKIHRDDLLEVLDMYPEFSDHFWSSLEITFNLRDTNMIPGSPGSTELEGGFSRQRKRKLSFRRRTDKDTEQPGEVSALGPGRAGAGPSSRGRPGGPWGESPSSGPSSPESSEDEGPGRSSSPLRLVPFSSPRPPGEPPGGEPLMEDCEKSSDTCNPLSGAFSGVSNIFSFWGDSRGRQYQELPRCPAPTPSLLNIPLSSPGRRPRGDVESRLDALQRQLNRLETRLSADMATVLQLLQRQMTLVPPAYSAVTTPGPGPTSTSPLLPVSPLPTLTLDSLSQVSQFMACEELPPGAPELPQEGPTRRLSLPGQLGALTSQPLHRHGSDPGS

Histone deacetylase 2, sequence (Q92769 whole entry): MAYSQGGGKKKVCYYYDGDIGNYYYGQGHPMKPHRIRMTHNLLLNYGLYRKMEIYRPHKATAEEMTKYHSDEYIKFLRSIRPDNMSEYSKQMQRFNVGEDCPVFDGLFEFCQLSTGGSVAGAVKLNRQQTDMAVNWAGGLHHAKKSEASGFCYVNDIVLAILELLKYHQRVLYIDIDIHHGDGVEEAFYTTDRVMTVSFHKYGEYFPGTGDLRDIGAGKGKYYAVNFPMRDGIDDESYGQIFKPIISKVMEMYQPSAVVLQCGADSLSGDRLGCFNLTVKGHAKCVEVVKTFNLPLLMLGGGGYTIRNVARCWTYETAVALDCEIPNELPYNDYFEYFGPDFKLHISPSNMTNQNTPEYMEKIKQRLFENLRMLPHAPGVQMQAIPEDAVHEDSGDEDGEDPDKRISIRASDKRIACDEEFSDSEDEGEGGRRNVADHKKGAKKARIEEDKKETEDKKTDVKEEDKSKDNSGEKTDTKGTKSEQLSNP

SMILES | IC50 [1] | IC50 [2] | Vd [3] | AUC(0-inf) [5] | AUC(0-inf) [6] | Cmax [8] | bioavailability [10] | Tmax [11] | IC50 [12] | clearance [13] | IC50 [14] | Cmax [15] | remaining at 0.5 h [16] | remaining at 0.5 h [17] | half-life [18] | solubility [19] | IC50 [4] | IC50 [7] | IC50 [9] | inhibition (INH) [20]
O=C(/C=C/c1ccc2c(c1)C(=O)CC1(CCN(CCc3ccccc3)CC1)O2)NO | 190 nM | 113 nM | 8.6 L/kg | 1040 ng·h/mL | 1600 ng·h/mL | 6.34 µM | 51.1% | 15 min | 160 nM | 79.8 mL/min/kg | 130 nM | 2.49 µM |  |  |  |  | 201 nM | 551 nM | 180 nM | 
O=C(/C=C/c1ccc2c(c1)C(=O)N(Cc1ccccc1)C1(CCN(CCc3ccccc3)CC1)O2)NO |  | 645 nM |  |  |  |  |  |  |  |  |  |  |  |  |  |  | 1670 nM | 1510 nM | 1250 nM | 
CN1CCC2(CC1)Oc1ccc(/C=C/C(=O)NO)cc1C(=O)N2Cc1ccccc1 |  | 174 nM |  |  |  |  |  |  |  |  |  |  | 53% | 19% |  |  | 326 nM | 912 nM | 360 nM | 
CN1CCC2(CC1)NC(=O)c1cc(/C=C/C(=O)NO)ccc1O2 |  | 99 nM |  |  |  |  |  |  |  |  |  |  |  |  |  |  | 886 nM | 2700 nM | 1490 nM | 
CN1CCC2(CC1)Oc1ccc(/C=C/C(=O)NO)cc1C(=O)N2C |  | 527 nM |  |  |  |  |  |  |  |  |  |  |  |  |  |  | 1400 nM | 3540 nM | 1700 nM | 

Now from value to compound, other results behind:

IC50 [1] | IC50 [2] | Vd [3] | AUC(0-inf) [5] | AUC(0-inf) [6] | Cmax [8] | bioavailability [10] | Tmax [11] | IC50 [12] | clearance [13] | IC50 [14] | Cmax [15] | remaining at 0.5 h [16] | remaining at 0.5 h [17] | half-life [18] | solubility [19] | SMILES | IC50 [4] | IC50 [7] | IC50 [9] | inhibition (INH) [20]
 | 137 nM |  |  |  |  |  |  |  |  |  |  | 60% | 39% |  |  | CN1C(=O)c2cc(/C=C/C(=O)NO)ccc2OC12CCN(Cc1ccc(F)cc1)CC2 | 848 nM | 2100 nM | 734 nM | 
 | 258 nM |  |  |  |  |  |  |  |  |  |  |  |  |  |  | CN1C(=O)c2cc(/C=C/C(=O)NO)ccc2OC12CCN(CCc1ccccc1)CC2 | 1060 nM | 2550 nM | 795 nM | 
 | 103 nM | 3.1 L/kg | 1880 ng·h/mL | 1980 ng·h/mL | 13 µM | 35% | 5 min |  | 44.3 mL/min/kg |  | 5.05 µM | 71% | 98% | 414 min | > 200 µM | O=C(/C=C/c1ccc2c(c1)C(=O)NC1(CCN(Cc3ccc(F)cc3)CC1)O2)NO | 498 nM | 1670 nM | 961 nM | 70%
 | 136 nM |  |  |  |  |  |  |  |  |  |  |  |  |  |  | CN1C(=O)c2cc(/C=C/C(=O)NO)ccc2OC12CCN(Cc1ccccc1)CC2 | 979 nM | 2220 nM | 1330 nM | 
